What all share (format): functional
One assay deals with Kluyveromyces marxianus. Description: Antifungal activity against Candida kefyr ATCC 20409 assessed as growth inhibition zone at 50 ug after 24 hrs by Kirby-Bauer agar diffusion assay. The conditions noted are these: ATCC 20409, 24 h, read-out: IZ. The method in brief: (§1)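 Disk diffusion on yeast nitrogen base agar, swabbed with a McFarland 0.5 suspension in saline. 6 mm cellulose disks carried 10 µL of a 5 mg/mL CH2Cl2 stock (50 ug per disk), air-dried, three disks per plate. Plates were sealed and incubated 24 h at 37°C. Cleared inhibition zones were measured and averaged over triplicates.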

Another assay concerns Cyberlindnera jadinii. As to the kind of experiment: Antifungal activity against Candida utilis ATCC 29950 assessed as growth inhibition zone at 50 ug after 24 by Kirby-Bauer agar diffusion assay. The conditions noted are these: Williopsis jadinii, read-out: IZ. Summed up: as §1
A general note: Agar diffusion results depend on both activity and mobility in agar.

The test system of the next assay is Nakaseomyces glabratus. As to the kind of experiment: Antifungal activity against Candida glabrata ATCC 15126 assessed as growth inhibition zone at 50 ug after 24 hrs by Kirby-Bauer agar diffusion assay. The conditions noted are these: ATCC 15126, 24 h, read-out: IZ. The method in brief: as §1
The test system of a further assay is Candida albicans. As to the kind of experiment: Antifungal activity against Candida albicans ATCC 2091 assessed as growth inhibition zone at 50 ug after 24 hrs by Kirby-Bauer agar diffusion assay. The conditions noted are these: ATCC 2091, 24 h, read-out: IZ. Summed up: as §1
The next assay concerns Pichia kudriavzevii. As to the kind of experiment: Antifungal activity against Candida krusei ATCC 14243 assessed as growth inhibition zone at 50 ug after 24hrs by Kirby-Bauer agar diffusion assay. The conditions noted are these: ATCC 14243, 24 h, read-out: IZ. The method in brief: as §1
The next assay relates to Candida parapsilosis. Description: Antifungal activity against Candida parapsilosis ATCC 22019 assessed as growth inhibition zone at 50 ug after 24 hrs by Kirby-Bauer agar diffusion assay. The conditions noted are these: Lodderomyces parapsilosis, ATCC 22019, 24 h; read-out: IZ. The method in brief: as §1
A further assay deals with Clavispora lusitaniae. As to the kind of experiment: Antifungal activity against Candida lusitaniae ATCC 34449 assessed as growth inhibition zone at 50 ug after 24 by Kirby-Bauer agar diffusion assay. The conditions noted are these: read-out: IZ. The method in brief:
as §1

A further assay relates to Candida tropicalis. Description: Antifungal activity against Candida tropicalis clinical isolate assessed as growth inhibition zone at 50 ug after 24 hrs by Kirby-Bauer agar diffusion assay. The conditions noted are these: read-out: IZ. Summed up:
as §1

Regarding `CCC(C)SN1C(=O)[C@H](OC)[C@@H]1c1ccccc1Cl` (some centres not stated), the zone of inhibition at 50 µg/disc in the assay with Kluyveromyces marxianus stood at 0 mm; in the assay with Cyberlindnera jadinii, 0 mm; with Nakaseomyces glabratus, 0 mm; in the assay with Candida albicans it was 16 mm; with Pichia kudriavzevii it was 0 mm; with Candida parapsilosis it was 0 mm. Further, the zone of inhibition at 50 µg/disc in the assay with Clavispora lusitaniae came out at 0 mm; with Candida tropicalis it was 13 mm.
Take `CO[C@H]1C(=O)N(SC)[C@H]1c1cccc(F)c1`: the zone of inhibition at 50 µg/disc in the assay on Kluyveromyces marxianus worked out at 13 mm; in the assay with Cyberlindnera jadinii it was 16 mm; with Nakaseomyces glabratus, 0 mm; with Candida albicans, 14 mm; in the assay on Pichia kudriavzevii it was 0 mm; in the assay on Candida parapsilosis it was 22 mm. Besides, the zone of inhibition at 50 µg/disc with Clavispora lusitaniae and in the assay on Candida tropicalis was 0 mm each time.
Take `CO[C@H]1C(=O)N(SC)[C@H]1CCc1ccccc1`: the zone of inhibition at 50 µg/disc in the assay with Kluyveromyces marxianus stood at 24 mm; in the assay on Cyberlindnera jadinii, 28 mm; in the assay with Nakaseomyces glabratus, 20 mm; with Candida albicans, 34 mm; in the assay on Pichia kudriavzevii, 0 mm; in the assay with Candida parapsilosis, 14 mm. Besides, the zone of inhibition at 50 µg/disc in the assay with Clavispora lusitaniae stood at 15 mm; in the assay on Candida tropicalis, 17 mm.
`CO[C@H]1C(=O)N(SC)[C@H]1c1ccc(Cl)cc1`: the zone of inhibition at 50 µg/disc turned out to be 10 mm with Kluyveromyces marxianus; 0 mm with Cyberlindnera jadinii; 0 mm in the assay on Nakaseomyces glabratus; 0 mm with Candida albicans; 0 mm in the assay on Pichia kudriavzevii; 0 mm in the assay with Candida parapsilosis. Also, the zone of inhibition at 50 µg/disc in the assay on Clavispora lusitaniae is 14 mm; with Candida tropicalis, 0 mm.
As to `CSN1C(=O)[C@H](OC(C)=O)[C@@H]1CCc1ccccc1`, the zone of inhibition at 50 µg/disc in the assay with Kluyveromyces marxianus was 13 mm; with Cyberlindnera jadinii it was 0 mm; in the assay with Nakaseomyces glabratus it was 15 mm; in the assay with Candida albicans it was 0 mm; in the assay on Pichia kudriavzevii, 0 mm; with Candida parapsilosis it was 0 mm. Moreover, the zone of inhibition at 50 µg/disc in the assay on Clavispora lusitaniae and with Candida tropicalis was 0 mm throughout.
As for `CO[C@H]1C(=O)N(SC)[C@H]1c1ccccc1I`, the zone of inhibition at 50 µg/disc with Kluyveromyces marxianus was 15 mm; with Cyberlindnera jadinii, 15 mm; with Nakaseomyces glabratus it was 20 mm; in the assay on Candida albicans, 16 mm; in the assay with Pichia kudriavzevii, 0 mm; in the assay on Candida parapsilosis it was 22 mm. The zone of inhibition at 50 µg/disc in the assay with Clavispora lusitaniae turned out to be 17 mm; in the assay with Candida tropicalis, 15 mm.
Take `CSN1C(=O)[C@H](OC(C)=O)[C@@H]1c1ccccc1`: the zone of inhibition at 50 µg/disc turned out to be 9 mm in the assay on Kluyveromyces marxianus; 16 mm with Cyberlindnera jadinii; 0 mm in the assay on Nakaseomyces glabratus; 14 mm in the assay on Candida albicans; 0 mm with Pichia kudriavzevii; 0 mm in the assay with Candida parapsilosis. The zone of inhibition at 50 µg/disc with Clavispora lusitaniae and in the assay with Candida tropicalis was 15 mm throughout.
For the compound `CO[C@H]1C(=O)N(SC)[C@H]1/C=C/c1ccccc1`, the zone of inhibition at 50 µg/disc with Kluyveromyces marxianus came out at 14 mm; with Cyberlindnera jadinii, 19 mm; with Nakaseomyces glabratus, 16 mm; in the assay on Candida albicans, 27 mm; in the assay on Pichia kudriavzevii, 0 mm; in the assay on Candida parapsilosis it was 13 mm. The zone of inhibition at 50 µg/disc in the assay on Clavispora lusitaniae and in the assay with Candida tropicalis was 14 mm throughout.
Turning to `CO[C@H]1C(=O)N(SC)[C@H]1c1ccc(I)cc1`, the zone of inhibition at 50 µg/disc in the assay on Kluyveromyces marxianus came out at 19 mm; with Cyberlindnera jadinii, 20 mm; with Nakaseomyces glabratus, 22 mm; in the assay on Candida albicans, 16 mm; in the assay on Pichia kudriavzevii, 0 mm; in the assay with Candida parapsilosis it was 25 mm. Further, the zone of inhibition at 50 µg/disc in the assay with Clavispora lusitaniae worked out at 20 mm; in the assay with Candida tropicalis it was 12 mm.

The record behind these values is ChEMBL document CHEMBL1156595, “Studies on the antifungal properties of N-thiolated beta-lactams” (2008).
